Compound activity: PubChem BioAssay, several laboratories
Mot1-301 SUMO = yeast Mot1-301 growth rescue at high temperature, primary screen, SUMOylation pathway inhibitor project, S. cerevisiae, ATP luminescence, 38.5C; S. cerevisiae Mot1-301 growth rescue; percent above DMSO median, 100 means doubled; growth rescue, % at 18.8 µM; 320,000 tested, 1% active; AID 2716, 2010;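 active = every valid replicate shows activation above 250% relative to neutral control wells; inactive = the rest, any valid replicate at or below 250%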;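 note: OY570 slx delta 5 strain wells were the positive control but not used for scaling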
Beta cell apopt = inhibitors of cytokine-induced beta cell apoptosis, primary screen, luminescence; AID 435005, 2010; INS-1E cytokine-induced death, ATP luminescence, 48 h; percent of positive-control rescue, neutral wells zero; 300,000 tested, 0.8% active; protection from apoptosis, % (test concentration not listed);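 active = Every replicate reaches about 75%, or at least half do and their mean reaches it too, limit read from the data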;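 note: 0% = cytokine-treated negative control wells and 100% = positive control rescue; higher means more ATP so stronger rescue from cytokine killing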
Efflux pump inh = inhibitors of Candida efflux pumps in yeast, primary screen, S. cerevisiae, Nile Red, multiplex | S. cerevisiae Candida pump triplex | inhibition, % at 10 µM | 330,000 tested, 0.44% active;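 active = plate passing quality check with inhibition over a set limit, or well fluorescence over plate mean plus 4 SD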;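 note: Nile Red retained in pooled yeast measured as flow cytometry median fluorescence; 0% = buffer negative control and 100% = Enniatin B positive control; higher means more Nile Red kept so more efflux inhibition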
T cruzi inh = inhibitors of intracellular T. cruzi growth, primary screen, luminescence, NIH3T3 host cells. inhibition, % (concentration not given with the values). 300,000 tested, 1.4% active. T. cruzi beta-gal in NIH3T3, 90 h;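 active = mean inhibition across valid replicates above about 55%, limit read from the data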;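 note: signal also drops with host cell toxicity which is not excluded here; 0% = plate median of DMSO wells and 100% = zero luminescence signal; higher percent means less beta-gal luminescence so fewer parasites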
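Assay system: NIH/3T3 fibroblasts plus reporter T. cruzi. Amount: NIH/3T3 cells, 5,000 per well. Buffer or medium: DMEM, 2% fetal bovine serum. Doses: compound pinned at 50 nL/well, DMSO. Schedule: ≥90 h infection period, 3 h prior cell attachment. Signal: luminescent β-galactosidase signal after 60 min lysis. Read-out: parasite load inhibition, %.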
CSC inhib = cancer stem cell viability inhibitors, primary screen, luminescence. 300,000 tested, 1.1% active. inhibition, % at 7.5 µM. cancer stem cell-like cells viability; in the data active = inhibition above about 75%; tested in HMLE shEcad cells
WT yeast gro inh = growth inhibition of WT strain, primary screen, mitochondrial fusion inhibitor project, WT and mutant strains, chemical genetic; mitochondrial fusion phenotypic screen; inhibition, % at 10 µM; 190,000 tested, 2.1% active; AID 1362, 2008; in the data active = inhibition above about 58%; tested in S. cerevisiae
Numbers without * were called inactive; nt = no result shown. Most compounds without a hit are left out; they make up all but 4.8% or so of the library.

SMILES	Mot1-301 SUMO	Beta cell apopt	Efflux pump inh	T cruzi inh	CSC inhib	WT yeast gro inh
O=C(Nc1ccc(F)cc1)NC1CCCCC1	5.4	2.0	0.0	-4.0	-4.8	-6.9
O=C(N/N=C/C=C/c1ccc(Br)cc1)C(O)c1ccccc1 (configuration not stated)	-7.9	-3.8	-0.1	-8.5	3.1	-3.5
COc1ccccc1-c1cc(C(F)(F)F)nc(S(=O)(=O)CCCC(=O)N2CCOCC2)n1	11.0	-9.3	0.2	-16.5	82.2*	-0.5
CCn1c(C)nc2cc(C(=O)N/N=C/c3cccc(OC)c3O)ccc21	-9.2	nt	0.5	-23.2	109.0*	11.9
CCOc1ccc(C2C(C#N)=C(N)Oc3nc[nH]c(=O)c32)cc1OC (configuration not stated)	334.4*	0.6	0.3	-0.6	-20.0	10.3
COc1ccc(CCC(=O)OCC(=O)Nc2ccc(OC)c(OC)c2)cc1OC	119.2	-2.0	-0.1	-5.5	-6.5	nt
Cc1nccc(-c2cc(-c3ccc(Cl)cc3Cl)no2)n1	328.4*	nt	0.0	8.0	-6.8	nt
CCOC(=O)N(CC)OC(=O)Nc1ccc(Cl)cc1	12.9	6.7	-0.2	18.8	-2.5	6.5
CCCn1nnnc1NCc1ccccc1C	5.7	-4.2	-0.1	-1.9	-10.4	nt
O=C(NCc1nc2ccccc2[nH]1)C1=C[C@H](c2coc3ccccc3c2=O)C[C@H](OCCCCO)O1	-1.6	2.8	0.2	14.5	12.8	nt
CCc1noc(C)c1C(=O)N1CCN(S(=O)(=O)c2ccc(Cl)s2)CC1	-16.8	-0.7	-0.1	-1.0	-10.7	nt
O=S(=O)(NC1CC(NS(=O)(=O)OCC(Cl)(Cl)Cl)C2CCCCC12)OCC(Cl)(Cl)Cl (configuration not stated)	-14.5	-5.2	0.0	7.3	83.4*	nt
O=C(Oc1coc(CSc2ncccn2)cc1=O)c1cccc([N+](=O)[O-])c1	12.4	-10.8	-0.1	0.7	-15.0	9.0
COc1ccc(C2c3c(ncn(Cc4ccco4)c3=N)Oc3ccc4ccccc4c32)cc1 (configuration not stated)	11.8	-3.0	1.4	8.9	93.9*	64.1*
Clc1ccc(-c2cn(-c3ccc(Cl)cc3)c3[n+]2CCCCC3)cc1	-11.9	30.4	0.0	31.4	-11.5	nt
O=C(COc1ccc(Cl)cc1)N(Cc1ccc(F)cc1)C1CCS(=O)(=O)C1 (configuration not stated)	-15.7	-4.8	0.1	12.4	-6.9	nt
CC(C)CN(C(=O)COC(=O)CN1C(=O)c2ccccc2C1=O)c1c(N)n(Cc2ccccc2)c(=O)[nH]c1=O	12.9	-1.9	0.0	-6.2	-2.4	nt
CCCCN1C(=O)Cc2c1nc(N)c1c(N)nc(N(CCC)CCC)c(C#N)c21	13.4	39.5	0.2	74.1*	5.3	5.4
O=C(NCCC(=O)N1CCN(S(=O)(=O)c2ccccc2F)CC1)Nc1ccccc1	-7.4	-2.6	-0.1	nt	nt	nt
O=C(COC(=O)Cc1ccc(Cl)cc1)NC1CCCC1	-3.4	-2.2	0.0	nt	3.2	nt
Cc1ccc(S(=O)(=O)N(CC(=O)NCCC2=CCCCC2)Cc2ccccc2F)cc1	-21.6	15.1	0.2	39.4	2.8	61.3*
Cc1cc(N2CCN(c3ccccc3)CC2)nc(-n2nc(C)cc2C)n1	-5.0	59.6	-0.3	26.4	-18.9	72.0*
Cc1ccc(OCC(O)CNC2CCCC2)c(C)c1 (configuration not stated)	6.5	3.0	0.1	1.6	-9.7	nt
Clc1cccc(Cl)c1Cn1cnc2c(N3CCCCCC3)ncnc21	5.8	19.9	0.1	10.4	50.4	74.8*
O=C(CNC(=O)c1ccc(Br)o1)NCC1CCCCC1	-5.8	-4.1	0.2	nt	nt	nt
COc1ccc([C@H]2Oc3cc(O)cc(O)c3C(=O)C2[C@@H]2C(=O)c3c(O)cc(O)cc3O[C@@H]2c2ccc(OC)cc2)cc1 (some centres not stated)	88.8	7.6	-0.2	-3.2	142.4*	nt
CN(c1ccccc1)S(=O)(=O)c1ccc(C(=O)NNC(=O)c2ccccc2F)cc1	nt	nt	-0.2	nt	nt	nt
COc1ccc(CCN(C)c2ccc(S(=O)(=O)N3CCCC3)cc2[N+](=O)[O-])cc1OC	17.0	-6.7	0.3	-11.1	-5.7	18.2
CSc1ccccc1NC(=O)C1=CC(c2ccc(C)cc2)=NS(=O)(=O)N1C	3.6	3.3	-0.1	-6.4	4.2	nt
O=C(Nc1ccncc1)c1cc(S(=O)(=O)N2CCN(c3ccccc3)CC2)ccc1Cl	-5.9	3.6	0.0	61.2*	-10.0	nt
